Assay outcomes as filed in PubChem BioAssay.
This is a sample that favours compounds with a hit; in the whole collection about 3.3% have one here.
SIAE inh: blocks human sialic acid acetylesterase. Q9HAT2. SIAE FP-Rh probe binding, fluorescence polarization. inhibition, % at 9.66 µM. actives 0.69% (n = 370,000). AID 1053197;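 active means inhibition above a cutoff: mean of compounds within the control limits plus 3 SD of those, cut at about 17% in these data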;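 further: 0% = plate median of compound wells and 100% = probe without SIAE protein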
UHRF1 MBD2 ctr: human UHRF1 methylated DNA binding inhibitors | Q96T88 | UHRF1 binding to methylated oligo, TR-FRET | inhibition, % at 4.4 µM | actives 0.75% (n = 370,000); in the data active means inhibition above about 21%;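 further: UHRF1 SRA domain binding a hemimethylated CpG hairpin DNA probe; 0% = median of test compound wells and 100% = reference inhibitor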
Target sequence (Q96T88 whole entry, looked up, the tested form may be a part): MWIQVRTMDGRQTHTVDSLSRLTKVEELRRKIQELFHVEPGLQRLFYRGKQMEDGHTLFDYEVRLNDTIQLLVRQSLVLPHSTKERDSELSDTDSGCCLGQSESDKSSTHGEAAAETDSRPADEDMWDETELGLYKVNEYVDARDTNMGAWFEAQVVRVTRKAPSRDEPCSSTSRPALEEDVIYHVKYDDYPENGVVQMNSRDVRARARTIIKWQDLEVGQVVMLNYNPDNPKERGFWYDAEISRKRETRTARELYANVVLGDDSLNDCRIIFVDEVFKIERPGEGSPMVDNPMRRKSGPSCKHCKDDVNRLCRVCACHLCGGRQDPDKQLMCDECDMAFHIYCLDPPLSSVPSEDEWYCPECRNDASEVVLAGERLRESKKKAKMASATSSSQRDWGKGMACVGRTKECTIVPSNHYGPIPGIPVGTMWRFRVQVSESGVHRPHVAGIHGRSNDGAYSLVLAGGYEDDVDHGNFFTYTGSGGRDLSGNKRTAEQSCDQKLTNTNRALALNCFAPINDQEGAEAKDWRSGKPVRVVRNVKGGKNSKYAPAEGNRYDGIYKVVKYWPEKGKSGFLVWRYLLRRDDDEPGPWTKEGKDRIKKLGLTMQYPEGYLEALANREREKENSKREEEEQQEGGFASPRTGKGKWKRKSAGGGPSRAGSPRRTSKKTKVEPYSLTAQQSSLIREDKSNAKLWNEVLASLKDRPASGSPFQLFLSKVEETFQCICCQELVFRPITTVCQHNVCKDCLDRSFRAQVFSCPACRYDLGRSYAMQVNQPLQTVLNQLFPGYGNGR
MBD2 DNA inh: MBD2-methylated oligo binding inhibition. Q9UBB5. TR-FRET, MBD2 binding to methylated oligonucleotide. inhibition, % at 4.4 µM. actives 0.31% (n = 370,000). AID 686964; in the data active means inhibition above about 13%
TDP2 absorb: TDP2 (human) inhibition, absorbance primary screen | inhibition, % at 12.8 µM | actives 0.34% (n = 370,000) | recombinant TDP2, T5PNP hydrolysis, p-nitrophenol absorbance 415 nm | AID 720702 | O95551;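 active means inhibition above the mean of all tested compounds plus 3 SD, set per campaign, cut at about 25% in these data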;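 further: 0% = DMSO with enzyme and 100% = buffer with substrate but no TDP2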
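Test system: human TDP2 enzyme; Input: 120 nM TDP2 per well; Buffer or medium: Mg2+-containing Tris-HCl buffer, pH 7.5; Reagent: 5 mM T5PNP; Dosing: 12.8 µM single point, 1% DMSO; Incubation: reaction 2 h, 37 °C; Detection: p-Nitrophenol epi absorbance; Read-out: % inhibition relative to enzyme-containing and enzyme-free wells; Replicates: single well per compound.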
PRMT1 FP inh: inhibitors of human PRMT1; Q99873; recombinant PRMT1, activity-based probe fluorescence polarization; inhibition, % at 2.79 µM; actives 1.3% (n = 370,000); AID 652257;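 active means inhibition above about 21% made by adding two undisclosed values, limit read from the data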
LEDGF integ inh: blocks HIV-1 LEDGF/p75-dependent DNA integration | actives 0.64% (n = 370,000) | TR-FRET IN-LEDGF/p75 DNA integration, Eu/Cy5 | inhibition, % at 3.7 µM | AID 743269;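 active means inhibition above the screen-wide mean plus 3 SD, cut at about 13% in these data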;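 further: signal is the Cy5 over europium emission ratio at 671 and 618 nm; 0% = plate median of compound wells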
SIAE confirm: human SIAE inhibition, confirmation. AID 1117263. actives 13% (n = 2,300). shares compounds with SIAE inh. inhibition, % at 9.66 µM. SIAE FP-Rh activity-based probe, fluorescence polarization;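 active means mean inhibition of the replicates above the hit cutoff set in the primary screen, cut at about 17% in these data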;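 further: 0% = SIAE with DMSO and probe and 100% = probe without SIAE; inhibitors lower polarization as more probe stays unbound to SIAE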
Numbers without * were called inactive; . = no result shown.

SMILES	SIAE inh	UHRF1 MBD2 ctr	MBD2 DNA inh	TDP2 absorb	PRMT1 FP inh	LEDGF integ inh	SIAE confirm
Oc1c(Br)cc(Br)cc1/C=N/NC(=S)N[C@H]1CC2C=CC1C2 (stereo partly drawn)	24*	-8	-2	-24	-5	4	24*
O=C(Cc1cn(Cc2ccccc2)c2ccccc12)Nc1ccc(Nc2cccnc2)cc1	26*	1	3	-16	14	-2	28*
CCn1c2ccc(C)cc2c2nnc(SCCN3CCOCC3)nc21	-2	0	-4	-9	2	2	.
O=C(NCCc1c[nH]c2ccccc12)C(=O)c1c[nH]c2ccccc12	27*	-2	4	-2	3	0	-5
C/C(=N/NC(=O)c1cc2ccccc2cc1O)c1ccco1	23*	0	-5	-4	1	1	0
Nn1c(Nc2ccccc2)nc2ccccc21	23*	2	7	-2	-1	1	0
CS(=O)(=O)c1ccc(OC[C@@H](O)CN2CCC(C(O)(c3ccccc3)c3ccccc3)CC2)cc1	0	0	-1	-5	2	2	.
CCCNC(=O)c1ccc2c(=O)c(O)c(-c3ccc(Cl)c([N+](=O)[O-])c3)[nH]c2c1	28*	0	2	5	0	-7	7
COc1ccc(/C=C2\CC3(OC(=O)C4CCCCC4)CCCN2C3)cc1 (stereo not drawn)	6	-1	-3	-6	-2	0	.
COc1ccc(-n2c(SCC(=O)NN=Cc3c(O)ccc4ccccc34)nnc2-c2ccc(C(C)(C)C)cc2)cc1	-1	-3	1	-2	-1	-1	.
CCOC(=O)[C@]12CCCC=C1N(Cc1ccccc1)C(=O)[C@H](CC(=O)NCc1ccccc1)C2	2	1	2	-8	1	1	.
CN1C2CCC1/C(=C\c1ccc(F)cc1)C(=O)/C2=C/c1ccc(F)cc1	4	-2	-5	6	-1	2	.
CCCC1CCC2(CC1)CCC2OC(=S)Nc1ccccc1C(F)(F)F (stereo not drawn)	4	-3	-9	-11	-3	6	.
CC(C)(C)[C@@H]1/C(=C/C2CC2)N2C(=O)C[C@@H](c3ccccc3)N=C2N1Cc1ccc2c(c1)OCO2	4	2	4	-2	6	0	.
COC(=O)c1c([N+](=O)[O-])c(OC)c(OC)c(OC)c1[N+](=O)[O-]	19*	2	-1	-2	-8	4	7
O=C(OCc1ccccc1)/C(=C/c1cccc2ccccc12)NC(=O)c1ccccc1	3	8	0	-2	-3	1	.
Oc1ccc(N=Nc2nc(-c3ccccc3)c(-c3ccccc3)[nH]2)cc1	37*	-2	-7	1	-2	0	-1
CC(C(=O)NCc1cccs1)n1cccc1 (stereo not drawn)	20*	-2	-1	6	-1	-2	2
O=C(CCc1c[nH]c2ccccc12)Nc1ccc(Nc2ccncc2)cc1	26*	-2	0	6	1	-5	21*
CC(C)(C)c1ccc(S(=O)(=O)N2CCCC2C(=O)N2CCc3ccccc3C2)cc1 (stereo not drawn)	-1	0	-2	-4	-3	0	.
C=CCn1c(COc2ccccc2)nnc1SCC(=O)Nc1ccc(Oc2ccccc2)cc1	-4	3	1	0	0	3	.
CCCOc1ccc(OCCN2CCCC(C)C2)cc1 (stereo not drawn)	20*	3	1	15	-3	4	7
Oc1ccc(C(=S)N2CCCCCC2)cc1	23*	-2	-4	-8	1	-1	0
O=C1CCCC(O)=C1N=Nc1c(Cl)cc(Cl)cc1Cl	21*	-2	-7	-2	-2	1	5
COCCn1c(C)cc(C2=NNC(=NC3CC3)SC2)c1C	25*	-6	-8	10	10	0	2
SMILES	SIAE inh	UHRF1 MBD2 ctr	MBD2 DNA inh	TDP2 absorb	PRMT1 FP inh	LEDGF integ inh	SIAE confirm
COc1ccc(NC(=O)Nc2ccccc2C(=O)N2CCCC2)cc1OC	2	4	-2	1	-4	0	.
COC(=O)C1CN(Cc2cn(CCC3OCCO3)nn2)CCS(=O)(=O)N1Cc1ccccc1 (stereo not drawn)	0	17	5	2	-2	-3	.
Cc1noc(NS(=O)(=O)c2ccc(NC(=O)CSc3ncccn3)cc2)c1C	6	4	-3	5	5	-1	.
CC1(c2ccccc2)NC(=O)N(CC(=O)Nc2nc(-c3ccccn3)cs2)C1=O (stereo not drawn)	2	-4	-2	3	6	0	.
COc1ccc(N(CC(=O)Nc2cccc(SC)c2)S(C)(=O)=O)cc1Cl	-5	5	5	-2	-1	1	.
CC(C)NC(=O)NC1CCN(CC(=O)Nc2ccc3c(c2)OCCO3)CC1	-5	6	1	5	4	-4	.
Cc1cc(C)n2nc(SCC(=O)c3cc(C)n(CC4CCCO4)c3C)nc2n1 (stereo not drawn)	20*	-1	6	1	1	-2	0
Cc1c(Cl)cnc(NC(=O)COC(=O)C(NC(=O)c2ccco2)C(C)C)c1Cl (stereo not drawn)	3	1	-1	-12	17	2	.
CCNc1ccc2noc3c2c1C(=O)c1ccccc1-3	98*	-35	-19	11	154*	-11	91*
CC(C)NC(=O)c1ccc(N2CCOCC2)nc1	19*	-3	-5	2	-2	3	-4
Cc1cc(C)nc(/N=c2/ssnc2Cl)c1	-1	-2	-3	-5	7	-1	.
Cn1c(=O)c2c(nc(NNC(=O)C(F)(F)F)n2C)n(C)c1=O	13	5	1	10	3	0	.
Cc1c(/C=N/NC(N)=O)c2ccccn2c1C(=O)c1ccc(F)cc1	13	-5	-1	-3	-3	-1	.
CCN(Cc1ccccc1)C(=O)C1CCN(CC2CC=CCC2)CC1 (stereo not drawn)	22*	-1	-4	7	-6	3	1
C[C@@H](N)C(=O)Nc1ccc(Cl)cc1C(=O)c1ccc[nH]1	-4	-3	6	5	-5	0	.
NC(=O)c1cc(S(=O)(=O)N2CCCC2)ccc1OCCOc1ccccc1F	21*	-2	-6	14	1	2	1
COc1cc(/C=N/N=C2/NC(=O)C(c3ccccc3)S2)ccc1O (stereo not drawn)	19*	-2	2	11	-1	-2	9
Cc1cccc(C)c1NC(=S)N(CCN1CCCCCC1)Cc1ccco1	18*	-2	-3	-7	0	1	5
CC(C)(C)OC(=O)N1CCC[C@H]1C(=O)NCC1CCC(C(=O)O)CC1 (stereo partly drawn)	4	1	3	-2	0	-1	.
